Results taken from ChEMBL document CHEMBL4400546, “A Cinchona Alkaloid Antibiotic That Appears To Target ATP Synthase in Streptococcus pneumoniae” (J Med Chem, 2019).
≈ marks a conversion by molar mass, not a printed value. Blank lines part the entries; values can stand above or below the molecule they belong to.

What was measured:
[1] = Tmax in ICR mouse at 2.5 mg/kg, iv by LC-MS/MS analysis; assay type: ADME, organism-based; details: in vivo
Outline: (§1)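 Male ICR mice, single i.v. bolus at 2.5 mg/kg. Serum concentration-time curves (n = 3) analysed noncompartmentally to give Tmax and steady-state volume of distribution.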

[2] = tested on: Streptococcus pneumoniae; assay: Antibacterial activity against Streptococcus pneumoniae D39 after 20 hrs by CLSI-based microdilution method; assay type: functional; details: D39, 20 h
[3] = AUCt in ICR mouse at 2.5 mg/kg, iv by LC-MS/MS analysis; assay type: ADME, organism-based; details: in vivo
Outline: (§2)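 Single-dose PK in male ICR mice, bolus p.o. 25 mg/kg or i.v. 2.5 mg/kg. Plasma concentration followed over time, n = 3. Parameters derived by noncompartmental analysis of the concentration–time curves. Oral bioavailability calculated from AUC.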

[4] = Clearance in ICR mouse at 2.5 mg/kg, iv by LC-MS/MS analysis; assay type: ADME, organism-based; details: in vivo; outline: as §2
[5] = Drug metabolism in ICR mouse liver microsomes assessed as [(1S,2S,4S,5Z)-5-ethylidenequinuclidin-2-yl]-(6-hydroxy-4-quinolyl)methanone metabolite formation at 10 uM preincubated with NADPH for 10 mins by LC-MS/MS analysis; assay type: ADME, Microsome
[6] = Drug metabolism in ICR mouse liver microsomes assessed as ) 6-(cyclobutoxy)-4-[(R)-hydroxy-[(1S,2S,4S,5Z)-5-(2-hydroxyethylidene)quinuclidin-2-yl]methyl]-1H-quinolin-2-one metabolite formation at 10 uM preincubated with NADPH for 10 mins by LC-MS/MS analysis; assay type: ADME, Microsome
[7] = Volume of distribution at steady state in ICR mouse at 2.5 mg/kg, iv by LC-MS/MS analysis; assay type: ADME, organism-based; details: in vivo, read-out: Vdss; outline: as §1
[8] = Drug level in ICR mouse liver microsomes treated with 6-Cyclobutoxy-(R)-4-[((1S,2S,4S,5Z)-5-ethylidene-1-azabicyclo-[2.2.2]octan-2-yl)hydroxymethyl]quinoline at 10 uM preincubated with NADPH for 10 mins and measured after 90 mins by LC-MS/MS analysis; assay type: ADME, Microsome; details: 1.5 h
[9] = Oral bioavailability in ICR mouse at 25 mg/kg via bolus administration by LC-MS/MS analysis; assay type: ADME, organism-based; details: in vivo
Outline: (§3)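 Male ICR mice, single oral bolus at 25 mg/kg. Serum concentration-time profiles (n = 3) analysed by noncompartmental analysis.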

[10] = Drug metabolism in ICR mouse liver microsomes assessed as [6-(cyclobutoxy)-4-quinolyl]-[(1S,2S,4S,5Z)-5-(2-hydroxyethylidene)quinuclidin-2-yl]methanone metabolite formation at 10 uM preincubated with NADPH for 10 mins by LC-MS/MS analysis; assay type: ADME, Microsome
[11] = Elimination half life in ICR mouse at 25 mg/kg, po via bolus administration by LC-MS/MS analysis; assay type: ADME, organism-based; details: in vivo, read-out: beta t1/2 (converted); outline: as §2
[12] = Drug level in ICR mouse liver microsomes treated with 6-Cyclobutoxy-(R)-4-[((1S,2S,4S,5E)-5-ethylidene-1-azabicyclo[2.2.2]octan-2-yl)hydroxymethyl]quinoline at 10 uM preincubated with NADPH for 10 mins and measured after 90 mins by LC-MS/MS analysis; assay type: ADME, Microsome; details: 1.5 h
[13] = Cmax in ICR mouse at 25 mg/kg, po via bolus administration by LC-MS/MS analysis; assay type: ADME, organism-based; design: dose 25 mg/kg, route oral; details: in vivo; outline: as §2
[14] = Tmax in ICR mouse at 25 mg/kg, po via bolus administration by LC-MS/MS analysis; assay type: ADME, organism-based; details: in vivo; outline: as §3
[15] = AUCt in ICR mouse at 25 mg/kg, po via bolus administration by LC-MS/MS analysis; assay type: ADME, organism-based; details: in vivo; outline: as §2
[16] = Cmax in ICR mouse at 2.5 mg/kg, iv by LC-MS/MS analysis; assay type: ADME, organism-based; design: dose 2.5 mg/kg, route intravenous; details: in vivo; outline: as §2
[17] = Drug metabolism in ICR mouse liver microsomes at 10 uM preincubated with NADPH for 10 mins and measured after 60 mins by LC-MS/MS analysis; assay type: ADME, Microsome; details: read-out: Drug metabolism
[18] = Elimination half life in ICR mouse at 2.5 mg/kg, iv by LC-MS/MS analysis; assay type: ADME, organism-based; details: in vivo, read-out: beta t1/2 (converted); outline: as §2
[19] = Cytotoxicity against human HepG2 cells assessed as reduction in cell viability after 48 hrs by Alamar Blue assay; assay type: cell-based
[20] = Drug metabolism in ICR mouse liver microsomes assessed as (2S,3S,4S,5R,6R)-6-[[4-[(R)-[(1S,2S,4S,5Z)-5-ethylidenequinuclidin-2-yl]-hydroxy-methyl]-6-quinolyl]oxy]-3,4,5-trihydroxy-tetrahydropyran-2-carboxylic acid metabolite formation at 10 uM preincubated with NADPH for 10 mins by LC-MS/MS analysis; assay type: ADME, Microsome
[21] = tested on: Staphylococcus epidermidis; assay: Antibacterial activity against Staphylococcus epidermidis; assay type: functional
[22] = tested on: Streptococcus pneumoniae; assay: Antibacterial activity against Streptococcus pneumoniae; assay type: functional
Outline: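 MIC read per CLSI guidelines as the lowest concentration giving complete inhibition of visible growth. The main screen used strain D39. A further panel covered drug-sensitive, multidrug-resistant and optochin-resistant strains, including R6 carrying atpE point mutations G142C or G145A made by a PCR-based approach.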

[23] = tested on: Enterococcus faecalis; assay: Antibacterial activity against Enterococcus faecalis; assay type: functional
[24] = tested on: Streptococcus pyogenes; assay: Antibacterial activity against Streptococcus pyogenes; assay type: functional
[25] = tested on: Staphylococcus aureus; assay: Antibacterial activity against Staphylococcus aureus; assay type: functional
[26] = tested on: Enterococcus faecium; assay: Antibacterial activity against Enterococcus faecium; assay type: functional
[27] = tested on: Streptococcus pneumoniae; assay: Antibacterial activity against amoxicillin/penicillin/cefotaxime/erythromycin/tetracycline-resistant Streptococcus pneumoniae TH2784 (19F) after 20 hrs by CLSI-based microdilution method; assay type: functional
[28] = tested on: Streptococcus pneumoniae; assay: Antibacterial activity against amoxicillin/penicillin/chloramphenicol/erythromycin/meropenem/cefotaxime-resistant Streptococcus pneumoniae TH2582 (19A) after 20 hrs by CLSI-based microdilution method; assay type: functional
[29] = tested on: Streptococcus pneumoniae; assay: Antibacterial activity against optochin-resistant Streptococcus pneumoniae R6 expressing atpE G145A mutant after 20 hrs by CLSI-based microdilution method; assay type: functional; details: R6, 20 h
[30] = Mitochondrial toxicity in human HepG2 cells assessed as reduction in cell viability after 24 hrs in presence of glucose by CellTiter-Glo assay; assay type: cell-based
Outline: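 HepG2 cells grown in DMEM with 10 mM glucose, treated 24 h; viability read by CellTiter-Glo luminescence. Value is the concentration giving 90% loss of viability (CC90) from dose-response curves, top concentration 300 µM.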

[31] = Mitochondrial toxicity in human HepG2 cells assessed as reduction in cell viability after 24 hrs in presence of galactose by CellTiter-Glo assay; assay type: cell-based
Outline: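 HepG2 cells are grown in DMEM supplemented with 10 mM galactose or 10 mM glucose and treated for 24 h. Viability is read by CellTiter-Glo luminescence. The CC90 is the concentration inhibiting 90% of cell viability, taken from dose–response curves. Oligomycin and tamoxifen serve as controls.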

[32] = tested on: Streptococcus pneumoniae; assay: Antibacterial activity against Streptococcus pneumoniae R6 after 20 hrs by CLSI-based microdilution method; assay type: functional; details: R6, 20 h
[33] = tested on: Streptococcus pneumoniae; assay: Antibacterial activity against penicillin/erythromycin/meropenem/tetracycline-resistant Streptococcus pneumoniae TH2863 (19F) after 20 hrs by CLSI-based microdilution method; assay type: functional
[34] = tested on: Streptococcus pneumoniae; assay: Antibacterial activity against optochin-resistant Streptococcus pneumoniae R6 expressing atpE G142C mutant after 20 hrs by CLSI-based microdilution method; assay type: functional; details: R6, 20 h
[35] = tested on: Streptococcus pneumoniae; assay: Antibacterial activity against amoxicillin/penicillin/erythromycin/ertapenem/moxifloxacin/cefotaxime-resistant Streptococcus pneumoniae TH2889 (6B) after 20 hrs by CLSI-based microdilution method; assay type: functional
[36] = tested on: Streptococcus pneumoniae; assay: Bactericidal activity against Streptococcus pneumoniae D39 after 24 hrs; assay type: functional; details: D39, 24 h

SMILES: C/C=C1\C[N@]2CC[C@H]1C[C@H]2[C@H](O)c1ccnc2ccc(OC3CCC3)cc12
Tmax [1]: 1.98 min
MIC [2]: 1.4 µM (≈ 0.51 µg/mL)
AUC(0-t) [3]: 235 ng·h/mL
clearance [4]: 172 mL/min/kg
Drug metabolism [5]: Metabolite_Detected
Drug metabolism [6]: Metabolite_Detected
Vd [7]: 6.3 L/kg
Drug uptake [8]: Active
bioavailability [9]: 13.6%
Drug metabolism [10]: Metabolite_Detected
half-life [11]: 41.4 min
Drug uptake [12]: Active
Cmax [13]: 207 ng/mL
Tmax [14]: 15 min
AUC(0-t) [15]: 319 ng·h/mL
Cmax [16]: 521 ng/mL
metabolised at 1 h, 10 µM [17]: 99.8%
half-life [18]: 25.2 min
CC50 at 48 h [19]: 59 µM
Drug metabolism [20]: Metabolite_Detected

MIC [21]: 1.5 to 6.3 µg/mL (≈ 3.58 to 15 µM)
MIC [22]: 0.08 to 1.25 µg/mL (≈ 0.191 to 2.98 µM)
MIC [23]: 1.5 to 6.3 µg/mL (≈ 3.58 to 15 µM)
MIC [24]: 1.5 to 6.3 µg/mL (≈ 3.58 to 15 µM)
MIC [25]: 1.5 to 6.3 µg/mL (≈ 3.58 to 15 µM)
MIC [26]: 1.5 to 6.3 µg/mL (≈ 3.58 to 15 µM)
SMILES: OC(c1cc(C2C[C@H]3CC[C@@H]2CC3)nc2c(Cl)c(Cl)ccc12)C1CCCCN1 (stereo partly drawn)

SMILES: C/C=C1/C[N@]2CC[C@H]1C[C@H]2[C@H](O)c1ccnc2ccc(OC3CCC3)cc12
Tmax [1]: 1.98 min
MIC [2]: 0.7 µM (≈ 0.255 µg/mL)
AUC(0-t) [3]: 175 ng·h/mL
clearance [4]: 230 mL/min/kg
Vd [7]: 8.8 L/kg
bioavailability [9]: 21%
half-life [11]: 42 min
Cmax [13]: 331 ng/mL
Tmax [14]: 4.98 min
AUC(0-t) [15]: 368 ng·h/mL
Cmax [16]: 399 ng/mL
half-life [18]: 26.4 min
CC50 at 48 h [19]: 65 µM

SMILES: CCOc1ccc2nccc([C@@H](O)[C@@H]3C[C@@H]4CCN3C[C@@H]4CC)c2c1 [ETHYLHYDROCUPREINE]
Tmax [1]: 1.98 min
MIC [27]: 2 µg/mL (≈ 5.87 µM)
MIC [2]: 6 to 12 µM (≈ 2.04 to 4.09 µg/mL)
AUC(0-t) [3]: 144 ng·h/mL
clearance [4]: 274 mL/min/kg
MIC [28]: 2 µg/mL (≈ 5.87 µM)
Vd [7]: 12.7 L/kg
MIC [29]: 16 µg/mL (≈ 47 µM)
CC90 at 24 h [30]: 300 µM
bioavailability [9]: 109%
half-life [11]: 60 min
CC90 at 24 h [31]: 300 µM
MIC [32]: 2 µg/mL (≈ 5.87 µM)
Cmax [13]: 639 ng/mL
MIC [33]: 4 to 8 µg/mL (≈ 11.7 to 23.5 µM)
Tmax [14]: 30 min
AUC(0-t) [15]: 1570 ng·h/mL
Cmax [16]: 375 ng/mL
metabolised at 1 h, 10 µM [17]: 87%
half-life [18]: 31.8 min
MIC [34]: 64 µg/mL (≈ 188 µM)
CC50 at 48 h [19]: > 100 µM
MIC [35]: 2 µg/mL (≈ 5.87 µM)
MBC [36]: 4 µg/mL (≈ 11.7 µM)
